# ROMK mod: ROMK potassium channel modulators, primary screen, cell-based, thallium flux, MLSMR library. B-score at 10 µM. AID 1918, 2009. ATP-sensitive inward rectifier potassium channel 1 (Homo sapiens), P48048. Tet-inducible ROMK, thallium flux fluorescence; actives lie on both sides. 2% of 130,000 active;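 active means signal ratio slope over the read window, or its plate-corrected B-score, at least 3 SD from the plate mean, either direction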;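 further: B-score of the F/F0 ratio slope over 7 to 12 s after thallium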
# Mdm2 ligase inh: MDM2-luciferase reporter signal enhancers, primary screen, MDM2 E3 ligase inhibitor project, cell-based, luminescence, 1536-well. AID 1230, 2008. cell-based MDM2 ubiquitination luciferase reporter, 2 h; 0 = plate control, 100 = twice control, blank-subtracted. signal enhancement, % at 5 µM. 0.11% of 210,000 active;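 active means signal enhancement of 30% or more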;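 further: luminescence tracks abundance of the self-degrading MDM2-luciferase fusion protein; higher signal means inhibition of MDM2 E3 ligase activity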
#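 system = mammalian cells stably expressing self-ubiquitinating, self-degrading MDM2 E3–luciferase fusion | quantity = 2000 cells per well seeded | incubation = 4 h cell settling then 2 h compound exposure, 37 °C | signal = SteadyLite luminescence, 15 min reagent step | benchmarks = plate control and blank wells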
# Cl transport mod: KCC2 cotransporter modulators, thallium flux, primary screen, cell-based, HEK293 KCC2, FluoZin-2 fluorescence, MLSMR; Solute carrier family 12 member 5 (Homo sapiens), Q9H2X9; KCC2 cells, thallium flux FluoZin-2 fluorescence; B-score of Tl+ flux slope (higher = more flux/activation; lower = inhibition) at 10 µM; 2.2% of 190,000 active;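 active means thallium flux slope and its plate-corrected score both differing from the plate sample mean at a set confidence after two filtering rounds, in either direction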;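 further: slope of fluorescence scaled to starting intensity during 10 to 20 s after thallium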
# Arbovirus inh: antivirals against arbovirus infection, primary screen, cell-based, full library, 10K replicate subset; arbovirus infection cell-based antiviral screen; inhibition, % at 10 µM; 0.37% of 200,000 active; in the data active means inhibition above about 30%
# PKD1 inh: inhibitors of human PKD1 kinase, biochemical, fluorescence polarization | AID 797, 2007 | 0.056% of 200,000 active | Serine/threonine-protein kinase D1 (Homo sapiens), Q15139 | inhibition, % (no concentration beside the values) | PKD1 kinase fluorescence polarization assay; in the data active means inhibition above about 50%
# Target sequence (Q15139 whole entry, looked up): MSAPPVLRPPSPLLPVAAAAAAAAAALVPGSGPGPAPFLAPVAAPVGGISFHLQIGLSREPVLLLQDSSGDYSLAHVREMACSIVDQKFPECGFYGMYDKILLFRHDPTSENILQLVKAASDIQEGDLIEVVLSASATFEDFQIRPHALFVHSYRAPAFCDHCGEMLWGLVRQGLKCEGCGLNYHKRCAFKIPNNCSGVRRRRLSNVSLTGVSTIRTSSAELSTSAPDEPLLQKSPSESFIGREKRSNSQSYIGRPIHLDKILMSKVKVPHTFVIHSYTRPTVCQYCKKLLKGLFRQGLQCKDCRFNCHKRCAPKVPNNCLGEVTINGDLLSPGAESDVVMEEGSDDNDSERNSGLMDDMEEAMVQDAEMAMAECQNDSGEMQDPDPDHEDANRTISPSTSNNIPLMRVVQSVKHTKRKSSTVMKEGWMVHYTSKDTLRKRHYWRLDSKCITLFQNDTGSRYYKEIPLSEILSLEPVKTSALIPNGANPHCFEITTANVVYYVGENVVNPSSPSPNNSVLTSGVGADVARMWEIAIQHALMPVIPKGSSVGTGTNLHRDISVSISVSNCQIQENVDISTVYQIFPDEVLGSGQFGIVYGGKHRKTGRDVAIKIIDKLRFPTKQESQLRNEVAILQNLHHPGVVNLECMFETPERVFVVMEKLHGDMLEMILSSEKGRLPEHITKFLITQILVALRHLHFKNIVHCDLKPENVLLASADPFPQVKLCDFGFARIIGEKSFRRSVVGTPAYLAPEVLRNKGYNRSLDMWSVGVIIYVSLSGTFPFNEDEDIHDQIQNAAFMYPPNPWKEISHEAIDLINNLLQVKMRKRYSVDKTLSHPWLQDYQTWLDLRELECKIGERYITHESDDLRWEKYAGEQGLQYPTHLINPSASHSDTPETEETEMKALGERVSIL
# m-calpain inh: inhibitors of pig calpain II, primary screen, biochemical, fluorogenic peptide substrate, 1536-well | 0.37% of 220,000 active | inhibition, % at 16 µM | purified calpain II, 30 min;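 active means inhibition above about 50%, limit read from the data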
# ROMK hit retest: ROMK channel modulator hit retest, confirmation, cell-based, thallium flux, duplicate, resupplied hits | shares compounds with ROMK mod | fluorescence ratio; active compounds read low | normalized thallium flux (F/F0 slope) at 10 µM | 54% of 3,000 active | AID 1917, 2009;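 active means Flux at 10 µM at least 3 SD below or above vehicle control mean in one or both replicates; inconclusive means no clear call, values can overlap the other calls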
# * marks the source's active call; other numbers are inactive results; i = inactive; ? = inconclusive; / = no result shown. A selection: hits, their analogues and other compounds. The true share with any hit is near 3.7%.
SMILES,ROMK mod,Mdm2 ligase inh,Cl transport mod,Arbovirus inh,PKD1 inh,m-calpain inh,ROMK hit retest
CC(=O)N1C(C)(C)CC(=NOC(=O)c2ccc(C)cc2)CC1(C)C,-0.11,-17,-0.049,3,0,31,/
COc1ccccc1N1C(=O)CSC1=NC(=O)c1ccccc1,/,-13,-0.25,/,/,6,/
CCN1CCN(Cc2nc3c(c(=O)n(C)c(=O)n3C)n2CCc2ccccc2)CC1,-0.034,/,0.51,3,-7,16,/
COc1ccc(N/C=C\C(=O)c2ccc3c(c2)OCO3)cc1,0.56,-50,0.25,-26,3,-81,/
O=c1c2ccccc2c(-c2ccccc2)nn1-c1cc(Cl)cc(Cl)c1,/,-5,-0.77,/,/,2,0.077
CCCNC(=O)Nc1nccs1,1.7*,-6,0.53,-2,7,-3,?
COc1ccc(Cn2nnnc2C(c2ccccc2Cl)N2CCN(C3CCCC3)CC2)cc1 (stereo unspecified),-4.8*,-6,/,-16,-4,-26,0.051*
CC(C)(C)SCCNC(=O)CN(c1ccccc1)S(=O)(=O)c1ccc(F)cc1,-0.021,-21,/,5,-3,8,/
Cc1cc(C(=O)NNC2CC(=O)N(c3ccc4ccccc4c3)C2=O)c(C)o1 (stereo unspecified),-0.0078,-11,-0.51,-1,1,0,/
CCOC(=O)N1CCN(C(=O)c2ccc3c(=O)n(-c4ccccc4F)c(=S)[nH]c3c2)CC1,0.62,-18,0.53,2,-3,-2,/
CCCCn1c(SCC(=O)NC2CC(C)(C)NC(C)(C)C2)nc2cc(S(N)(=O)=O)ccc21,/,3,1.2,/,/,-3,/
CC1SC(c2ccc(F)cc2)NC1=O (stereo unspecified),0.28,-11,-0.15,-1,3,-14,/
O=C(O)c1ccn2c(C(=O)c3ccccc3)c(-c3ccccc3)cc2c1,/,-6,-3.2,/,/,10,/
CC1CCN(C(=O)C(C)c2ccc([N+](=O)[O-])cc2)CC1 (stereo unspecified),0.27,-1,-0.3,2,1,-15,/
CCN(CC)CCCNC(=S)N(Cc1cccs1)Cc1cc2cc3c(cc2[nH]c1=O)OCCO3,-11*,-12,1.6,-21,5,-118,0.055*
CCOc1ccc(S(=O)(=O)NCCC(=O)OCN2C(=O)c3ccccc3C2=O)cc1,0.048,-3,/,4,-1,27,/
CC(Sc1nnc2ccccn12)C(=O)NCc1ccc2c(c1)OCO2 (stereo unspecified),0.14,-8,0.51,-10,0,-59,/
Cc1ccnc(NS(=O)(=O)c2ccc(NC(=O)c3ccc([N+](=O)[O-])s3)cc2)n1,1.5,-7,0.57,-26,2,-40,/
COc1ccccc1NC(=O)CCC(=O)OCc1cccc([N+](=O)[O-])c1,-0.29,-4,0.25,4,-4,-20,/
CCCCNC(=O)CN1C(=O)c2cccc(N)c2C1=O,-2.5,4,0.6,8,5,i,0.055*
CCCCN(C)CCCNC(=O)/C=C1\Sc2ccccc2NC1=O,/,25,-1.6,3,-7,-28,/
Cn1c(N)c(C(=O)CSc2nc3ccccc3[nH]2)c(=O)n(C)c1=O,0.88,-3,0.18,/,/,-12,/
Cc1cc(/C=C\c2nc(O)c([N+](=O)[O-])c(=O)[nH]2)c(C)n1-c1ccccc1,-0.099,-15,0.12,21,0,15,/
CCCc1nc(SCC(=O)N2CCC(Cc3ccccc3)CC2)c2c(=O)n(C)c(=O)n(C)c2n1,/,-14,-2,-45,5,43,?
Clc1ccc(OCCCNCc2ccccc2)c(Br)c1,-3*,10,-0.98,-35,0,8,0.064*
SMILES,ROMK mod,Mdm2 ligase inh,Cl transport mod,Arbovirus inh,PKD1 inh,m-calpain inh,ROMK hit retest
CCCNC(=O)Cn1sc2nc(C)cc(C)c2c1=O,/,/,-0.61,/,/,-27,/
Cc1cc(C)c2cc(CN(CCCN(C)C)C(=S)NCc3ccccc3)c(=O)[nH]c2c1,-3.7*,-7,-0.052,-25,-2,-44,0.054*
CC(c1ccco1)N(C(=O)c1ccccc1NS(=O)(=O)c1ccc(Cl)c([N+](=O)[O-])c1)c1ccccn1 (stereo unspecified),/,4,1.1,19,-6,25,0.062*
O=S(=O)(c1ccc(Oc2ccc(Cl)cc2)c(S(=O)(=O)N2CCCCC2)c1)N1CCCCC1,/,0,0.22,38*,-11,44,0.064*
CC1CCCCC1NC(=O)CN1C(=O)c2cccc(N)c2C1=O (stereo unspecified),-3.7*,1,-0.65,3,0,i,0.056*
COC(=O)c1ccc(NC(=O)Nc2ccc(OC)cc2)cc1,-0.4,-3,0.62,3,3,42,/
CCCn1c(NC(=O)c2cccc(S(=O)(=O)N3CCCC3)c2)nc2ccccc21,/,-2,0.00057,-24,-5,9,0.083
CC(C)c1cc(C(F)(F)F)n2nc(C(=O)Nc3ccc4c(c3)OCO4)cc2n1,/,-7,-0.72,31*,8,0,/
O=C(CSc1nnnn1-c1ccc2c(c1)OCCO2)N1CCN(C(=O)c2ccco2)CC1,0.52,-7,-0.88,0,-1,3,/
Cc1ccc(CNC(=O)CSc2nc3c(sc4ccccc43)c(=O)n2CCCN2CCCC2)cc1,-2.2,1,1,-24,-1,-9,/
COC(=O)c1cnn(-c2ccccc2)c1-n1cccc1C=O,-5.7*,-4,-0.13,8,4,-6,0.077
CCn1c(SCc2ccccc2Cl)nc2ccccc21,/,6,-0.28,-11,-6,-7,/
CCOC(=O)Cc1nn(Cc2nc(-c3ccc(C)cc3)cs2)c(=O)c2ccccc12,/,-17,-0.73,/,/,26,/
N#Cc1cc(C(=O)c2ccccc2O)cn(-c2nccs2)c1=O,-8.4*,-8,i,-19,-6,-16,0.025*
CCOC(=O)c1nn(-c2ccccc2)c2nc(-c3ccc(OC)cc3)c(C#N)c(=O)n12,/,-6,-0.69,-7,3,-42,/
Cc1csc2c(N3CCN(C(=O)Nc4ccccc4)CC3)ncnc12,-0.56,-2,-1.1,/,/,-1,/
Cc1ccc(C(=O)NC2CCCc3ccccc32)o1 (stereo unspecified),/,15,/,2,-6,-1,/
Cc1cccc(NC(=O)CN(C)S(=O)(=O)c2cnc[nH]2)c1,/,-8,-0.15,2,-11,4,/

# Screening results from PubChem BioAssay.
